The text below walks through data of ChEMBL document CHEMBL1124926, “Structure-activity relationships of antifilarial antimycin analogues: a multivariate pattern recognition study” (J Med Chem, 1990).

The nature of series [1]: Negative log transformed activity. The class given is ADME. The arrangement: unit not given here.
Series [2] concerns Acanthocheilonema viteae. Description: In vitro macrofilaricidal activity against Dipetalonema viteae was determined using the leakage of incorporated radiolabeled adenine method. The class given is functional, organism-based. The essentials: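 D. viteae adult females were labelled with radiolabelled adenine, then exposed for 120 h to concentrations descending from 10 μM in serum-free Eagle's minimal essential medium. Viability was scored as leakage of incorporated label into the medium, and the EC50 was the concentration releasing 50% of the adenine taken up.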

In series [3] the test system is Brugia pahangi. Description: (§1) In vivo percent reduction of Brugia pahangi worm in gerbils. The class given is functional. The arrangement: concentration or dose not given beside the values. The essentials:
(§2)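 Animals were autopsied 35 days after the final dose, and worm recoveries were compared with those from untreated controls.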

Series [4] has as its system Brugia pahangi. Described as §1. The class given is functional. In outline:
as §2

The test system of series [5] is Brugia pahangi. Description: In vivo percent reduction of Brugia pahangi worm in gerbils; Some toxicity. In kind it is functional. The essentials:
as §2

Where only a bound is given, the exact number is not on record here.

The term EC50 denotes the concentration needed to bring the measured effect to its halfway point.

For the molecule `CSc1ccc(O)c(C(=O)Nc2ccc(Oc3ccc(Cl)cc3)c(Cl)c2)c1`, in series [1], the “-Log activity” value stood at 0.32. Also, the response in series [2] was half-maximal at 480 nM (EC50). Also, the Worm reduction in series [3] was found to be 58%.
For `O=C(Nc1ccc(Oc2ccc(C(F)(F)F)cc2)cc1)c1cc([N+](=O)[O-])ccc1O` the same measures were 1.02, 95 nM and 72%.
For the molecule `CCCCCCCCNC(=O)c1cccc(NC=O)c1O`, the “-Log activity” value in series [1] is recorded as -0.41. Moreover, it took 2600 nM to reach a half-maximal effect in series [2] (EC50).
Turning to `O=C(c1ccc(Cl)cc1)c1cc([N+](=O)[O-])ccc1O`, the “-Log activity” value in series [1] was found to be 0.48. Besides, the EC50 in series [2] stood at 330 nM. In series [3], this molecule yielded a Worm reduction of 61%.
For `O=C(Nc1ccc(Oc2cccc(C(F)(F)F)c2)cc1)c1cc([N+](=O)[O-])ccc1O` the same measures were 1.03, 94 nM and 80%.
On to `CCCCCCCCCCCCCCNC(=O)c1cccc([N+](=O)[O-])c1O`, for which the “-Log activity” value in series [1] was 0.82. Also, in series [2], the EC50 is 152 nM.
Consider `O=C(Nc1ccc(C(O)c2ccccc2)cc1)c1cc([N+](=O)[O-])ccc1O` (centres undefined), for which the “-Log activity” value in series [1] is recorded as -1. The same molecule registered an EC50 in series [2] greater than 10000 nM. Besides, in series [3], the Worm reduction turned out to be 39%.
On to `CCCCCCCCCCCCCCNC(=O)c1cccc(NC=O)c1O`, for which the “-Log activity” value in series [1] is reported as -0.85. The molecule also gave a 50% effective concentration (EC50) in series [2] of 7000 nM. In series [4], this molecule registered a Worm reduction of 80%.
On to `O=C(Nc1ccc(Oc2cccc(C(F)(F)F)c2)c(Cl)c1)c1cc([N+](=O)[O-])ccc1O`, for which the “-Log activity” value in series [1] is on record as 1.07. In series [2], this molecule returned an EC50 of 85 nM. Further, in series [3], the Worm reduction worked out at 74%.
On to `O=C(Nc1ccc(Oc2ccc(Cl)cc2)c(Cl)c1)c1cccc([N+](=O)[O-])c1O`, for which, in series [1], the “-Log activity” value is 0.82. In addition, in series [2], a half-maximal effect (EC50) was put at 150 nM.
Consider `O=C(Nc1ccc(Oc2ccc(SC(F)(F)F)cc2)c(Cl)c1)c1cc([N+](=O)[O-])ccc1O`, for which the “-Log activity” value in series [1] was determined as 1.55. Besides, in series [2], the concentration giving a half-maximal response (EC50) is 28 nM. Also, the Worm reduction in series [5] came to 85%.
As for `COc1ccc(Oc2ccc(NC(=O)c3cc([N+](=O)[O-])ccc3O)cc2Cl)cc1`, in series [1], the “-Log activity” value was determined as 0.77. The EC50 in series [2] turned out to be 170 nM. The molecule also returned a Worm reduction in series [3] of 61%.
For the molecule `O=C(Nc1ccc(Oc2ccc([N+](=O)[O-])cc2Cl)cc1)c1cc([N+](=O)[O-])ccc1O`, the “-Log activity” value in series [1] was determined as 0.92. The molecule further displayed an EC50 in series [2] of 120 nM. The molecule also returned a Worm reduction in series [3] of 70%.
For the molecule `CS(=O)(=O)c1ccc(O)c(C(=O)Nc2ccc(Oc3ccc(Cl)cc3)c(Cl)c2)c1`, the “-Log activity” value in series [1] was found to be 0. Moreover, a half-maximal effect in series [2] (EC50) was put at 1000 nM. Besides, the Worm reduction in series [3] worked out at 28%.
For `O=C(Nc1ccc(Oc2ccc(Cl)cc2)c(Cl)c1)c1cc([N+](=O)[O-])ccc1O` the same measures were 1.4, 40 nM and 80.6%.
Turning to `CSc1cccc(C(=O)Nc2ccc(Oc3ccc(Cl)cc3)c(Cl)c2)c1O`, in series [1], the “-Log activity” value was 0.42. Moreover, the response in series [2] was half-maximal at 380 nM (EC50). For the same molecule, the Worm reduction in series [3] turned out to be 52%.
In the case of `CCCCCCCCCCCCCCNC(=O)c1cccc(NC(C)=O)c1O`, the “-Log activity” value in series [1] is -0.9. In series [2], the response was half-maximal at 8000 nM (EC50).
Regarding `O=C(Nc1ccc(Nc2ccc(Cl)cc2)c(Cl)c1)c1cc([N+](=O)[O-])ccc1O`, the “-Log activity” value in series [1] amounted to 0.43. In series [2], the midpoint of the response, the EC50, lay at 370 nM. The Worm reduction in series [3] came to 48%.
For `O=C(Nc1ccc(C(=O)c2ccc(Cl)cc2)c(Cl)c1)c1cc([N+](=O)[O-])ccc1O` the same measures were 1.13, 74 nM and 14%.
For `CC(C)(C)c1ccc(NC(=O)c2cc([N+](=O)[O-])ccc2O)cc1` the same measures were 0.23, 590 nM and 44%.
In the case of `CCCCCCCCCCCCCCCCNC(=O)c1cccc([N+](=O)[O-])c1O`, the “-Log activity” value in series [1] is on record as -0.04. In addition, the EC50 in series [2] was found to be 1100 nM.
For `CCCCCCCCCCCCNC(=O)c1cc([N+](=O)[O-])ccc1O`, the “-Log activity” value in series [1] was found to be 1.41. The molecule also had a concentration giving a half-maximal response (EC50) in series [2] of 39 nM. Also, in series [3], the Worm reduction is reported as 0%.
For `N#Cc1ccc(O)c(C(=O)Nc2ccc(Oc3ccc(Cl)cc3)c(Cl)c2)c1` the same measures were 1.84, 14.5 nM and 17%.
Take `CS(=O)(=O)c1cccc(C(=O)Nc2ccc(Oc3ccc(Cl)cc3)c(Cl)c2)c1O`: in series [1], the “-Log activity” value amounted to 0.3. Further, the concentration giving a half-maximal response (EC50) in series [2] is 500 nM. For the same molecule, the Worm reduction in series [3] came to 42%.
Take `CCCCCCCCCCCCCCNC(=O)c1cc([N+](=O)[O-])ccc1O`: the “-Log activity” value in series [1] was found to be 0.89. Also, the half-maximal effective concentration (EC50) in series [2] turned out to be 128 nM.
`O=C(Nc1ccc(Sc2ccc(Cl)cc2)c(Cl)c1)c1cc([N+](=O)[O-])ccc1O`: the “-Log activity” value in series [1] turned out to be 1.36. For the same molecule, the EC50 in series [2] came out at 44 nM. For the same molecule, the Worm reduction in series [3] amounted to 70%.
For `O=C(Nc1ccc(Oc2ccccc2)cc1)c1cc([N+](=O)[O-])ccc1O` the same measures were 0.1, 800 nM and 89%.
As to `O=CNc1cccc(C(=O)Nc2ccc(Oc3ccc(Cl)cc3)c(Cl)c2)c1O`, the “-Log activity” value in series [1] was -0.38. This molecule also displayed a concentration for a half-maximal effect (EC50) in series [2] of 2400 nM.
For `C[S+]([O-])c1ccc(O)c(C(=O)Nc2ccc(Oc3ccc(Cl)cc3)c(Cl)c2)c1` (centres undefined), the “-Log activity” value in series [1] is on record as -0.88. In series [2], the concentration for a half-maximal effect (EC50) stood at 7500 nM. The Worm reduction in series [3] worked out at 84%.
In the case of `CCCCCCNC(=O)c1cccc(NC=O)c1O`, the “-Log activity” value in series [1] is listed as -1. Moreover, the EC50 in series [2] was greater than 10000 nM.
For `CCCCCCCCCCCCCCNC(=O)c1cc(Cl)cc([N+](=O)[O-])c1O` the same measures were 1.36 and 43.5 nM.
